The subject of assay [1] is Streptococcus gordonii. Kind of assay: Antimicrobial activity against […] and streptomycin-resistant Streptococcus gordonii Tol1 harboring Tol1 mutation in ptsI after 24 hrs by macrodilution assay. In kind it is functional. Conditions: Tol1, 24 h. Put shortly:
(§1)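 MIC by standard broth macrodilution; streptococci grown at 37°C in BHI broth without aeration.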

In assay [2] the test system is Streptococcus gordonii. Kind of assay: Antimicrobial activity against erythromycin- and streptomycin-resistant Streptococcus gordonii Tol1 harboring R483P mutation in ptsI assessed as bacterial count at 2 ug/ml after 24 hrs by macrodilution technique. It is filed as functional.
In assay [3] the test system is Streptococcus gordonii. Kind of assay: Antimicrobial activity against wild type streptomycin-susceptible Streptococcus gordonii after 24 hrs by macrodilution method. It is filed as functional. A digest of the protocol:
as §1

The test system of assay [4] is Streptococcus gordonii. The experiment in a line: Antimicrobial activity against wild type streptomycin-susceptible Streptococcus gordonii assessed as bacterial count at 2 ug/ml after 24 hrs by macrodilution method. In kind it is functional. A digest of the protocol:
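Time-kill assay: exponentially growing cultures in BHI broth at 37°C without aeration. Penicillin G was added at 2 μg/ml when OD600 reached 0.2 (about 1 × 10^8 CFU/ml). Viable counts were taken on agar plates, and the result is the loss of log10 CFU/ml after 24 h of exposure.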

In assay [5] the test system is Streptococcus gordonii. The experiment in a line: Antimicrobial activity against […] and streptomycin-resistant Streptococcus gordonii Tol1 harboring Tol1 mutation in ptsI assessed as bacterial count at 2 ug/ml after 24 hrs by macrodilution assay. It is filed as functional.
In assay [6] the test system is Streptococcus gordonii. Kind of assay: Antimicrobial activity against wild type streptomycin-susceptible Streptococcus gordonii harboring P483R mutation in ptsI assessed as bacterial count at 2 ug/ml after 24 hrs by macrodilution technique.
Assay [7] relates to Streptococcus gordonii. Kind of assay: Antimicrobial activity against wild type streptomycin-susceptible Streptococcus gordonii harboring […] mutation in ptsI infected in Wistar rat assessed as decrease in bacterial infection at 300000 U/kg, sc administered 16 hrs after infection every 12 hrs for 2 days measured within 3 days post last dose. It is filed as functional, organism-based.

For assay [8], the system named is Streptococcus gordonii. Kind of assay: Antimicrobial activity against wild type streptomycin-susceptible Streptococcus gordonii harboring […] mutation in ptsI assessed as decrease in [14C]glucose uptake at 2 ug/ml after 60 mins by liquid scintillation counting. It is filed as functional, organism-based. A digest of the protocol:
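Cells grown in BHI to OD550 ca 0.3, exposed to 2 μg/ml penicillin for 20, 40 or 60 min, washed in PBS-5 mM MgCl2, preincubated 10 min at 35°C; uptake started with [14C]glucose (600 dpm/nmol), aliquots diluted in cold stopping buffer, filtered on glass fibre, counted by liquid scintillation; 4°C high-dilution adsorption control.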

For assay [9], the system named is Streptococcus gordonii. The experiment in a line: Antimicrobial activity against […] and streptomycin-resistant Streptococcus gordonii Tol1 harboring Tol1 mutation infected in Wistar rat assessed as protection against bacterial infection at 300000 U/kg, sc administered 16 hrs after infection every 12 hrs for 2 days measured within 3 days post last dose. It is filed as functional, organism-based.

The test system of assay [10] is Streptococcus gordonii. Kind of assay: Antimicrobial activity against erythromycin- and streptomycin-resistant Streptococcus gordonii Tol1 harboring R483P mutation in ptsI infected in Wistar rat assessed as protection against bacterial infection at 300000 U/kg, sc administered 16 hrs after infection every 12 hrs for 2 days measured within 3 days post last dose. In kind it is functional, organism-based.

Assay [11] deals with Streptococcus gordonii. The experiment in a line: Antimicrobial activity against wild type streptomycin-susceptible Streptococcus gordonii assessed as decrease in [14C]glucose uptake at 2 ug/ml after 60 mins by liquid scintillation counting. In kind it is functional, organism-based. Put shortly:
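Cells were grown in BHI to OD550 of about 0.3, then exposed to penicillin at 2 μg/ml for 20, 40 or 60 min. They were washed in PBS-5 mM MgCl2, concentrated, and preincubated for 10 min at 35°C. Uptake was started with 20 mM stock [14C]glucose (600 dpm/nmol). Timed aliquots went into cold stop buffer, were filtered on glass fiber, and were counted by scintillation. A 4°C high-dilution sample corrected for nonspecific binding.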

Assay [12] concerns Streptococcus gordonii. Kind of assay: Antimicrobial activity against wild type streptomycin-susceptible Streptococcus gordonii infected in Wistar rat assessed as decrease in bacterial infection at 300000 U/kg, sc administered 16 hrs after infection every 12 hrs for 2 days measured within 3 days post last dose. In kind it is functional, organism-based. A digest of the protocol: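 Female Wistar rats carried sterile aortic vegetations. After 24 h they were challenged i.v. with 10^7 CFU of exponential-phase streptococci in 0.5 ml saline. From 16 h post-inoculation, procaine penicillin 300,000 U/kg was given s.c. every 12 h for 2 days. Untreated controls were killed at therapy onset, and treated rats 12 h after the trough of the last dose. Vegetations were weighed and plated for CFU.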

≈ marks a conversion by molar mass, not a printed value. Calls of active or inactive are those of the source.

For orientation: MIC means the smallest concentration in the dilution series that meets the test's criterion for growth inhibition. Low values mean inhibition by little substance, high ones a need for much substance.

With `C[C@@H](O)[C@H]1C(=O)N2C(C(=O)O)=C(SCCNC=N)C[C@H]12` [IMIPENEM ANHYDROUS], the MIC with Streptococcus gordonii [1] and in the assay on Streptococcus gordonii [3] was 4 ng/mL (≈ 0.0134 µM) throughout. The Activity in the assay with Streptococcus gordonii [2] stood at 5.3 log10CFU/ml; in the assay with Streptococcus gordonii [4], 6.1 log10CFU/ml; in the assay with Streptococcus gordonii [5], 2 log10CFU/ml; in the assay with Streptococcus gordonii [6], 2.1 log10CFU/ml.
Regarding `CC1(C)S[C@@H]2[C@H](NC(=O)Cc3ccccc3)C(=O)N2[C@H]1C(=O)O` [PENICILLIN G], the inhibition entry in the assay on Streptococcus gordonii [7] and in the assay with Streptococcus gordonii [9] was “inactive” in each case. In addition, the MIC against Streptococcus gordonii [1] and in the assay on Streptococcus gordonii [3] was 8 ng/mL (≈ 0.0239 µM) each time. For the same compound, the Activity in the assay with Streptococcus gordonii [2] was 3.9 log10CFU/ml; with Streptococcus gordonii [4] it was 4.5 log10CFU/ml; in the assay with Streptococcus gordonii [5] it was 0.6 log10CFU/ml; in the assay on Streptococcus gordonii [6] it was 0.7 log10CFU/ml. In addition, the inhibition entry in the assay with Streptococcus gordonii [8], in the assay on Streptococcus gordonii [11] and in the assay on Streptococcus gordonii [12] was “Active” throughout. Also, in the assay on Streptococcus gordonii [10], the result was Active.
